One data set concerns the target T1, Adenosine receptor A1 (Homo sapiens, UniProt P30542).
T1 sequence (P30542 whole entry): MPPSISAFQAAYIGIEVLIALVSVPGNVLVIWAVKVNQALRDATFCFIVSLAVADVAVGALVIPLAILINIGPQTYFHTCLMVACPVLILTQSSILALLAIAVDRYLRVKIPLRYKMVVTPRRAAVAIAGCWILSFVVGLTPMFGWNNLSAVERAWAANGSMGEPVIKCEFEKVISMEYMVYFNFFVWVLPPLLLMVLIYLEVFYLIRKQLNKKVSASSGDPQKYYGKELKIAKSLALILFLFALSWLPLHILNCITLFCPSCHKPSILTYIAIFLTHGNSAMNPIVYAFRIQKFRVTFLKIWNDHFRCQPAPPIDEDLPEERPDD
Kind of data set: Antagonist activity at human adenosine A1 receptor expressed in HEK293 cell membranes assessed as decrease in CPA/forskolin-induced cAMP level pretreated for 15 mins followed by agonist addition for 15 mins and subsequent forskolin stimulation measured after 30 mins. It is filed as functional, cell-based. The method, boiled down:
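HTRF cAMP assay in overnight-seeded HEK cells expressing human A1, A2A or A2B, pretreated with ADA 1 U/ml for 90 min at 37 °C. Cells were given compound at increasing concentrations for 15 min, then agonist at room temperature in incomplete DMEM with ADA: CPA 1 nM, 15 min (A1); CGS-21680 10 nM, 30 min (A2A); NECA 70 nM, 15 min (A2B). Rolipram 20 μM for A1 and A2A; forskolin 30 min for A1 only. 12 concentrations, triplicates; IC50/Ki by curve fitting.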
For orientation: Cyclic AMP is a second messenger, typically raised through Gs and lowered through Gi signalling.

For the next data set, the target named is hERG (KCNH2) (Homo sapiens, UniProt Q12809). The data set can be described thus: Inhibition of [3H]-astemizole binding to human ERG at 3 uM after 2 hrs by liquid scintillation counting method relative to control. The following applies: probe [3H]-astemizole.
hERG (KCNH2), sequence (Q12809 whole entry): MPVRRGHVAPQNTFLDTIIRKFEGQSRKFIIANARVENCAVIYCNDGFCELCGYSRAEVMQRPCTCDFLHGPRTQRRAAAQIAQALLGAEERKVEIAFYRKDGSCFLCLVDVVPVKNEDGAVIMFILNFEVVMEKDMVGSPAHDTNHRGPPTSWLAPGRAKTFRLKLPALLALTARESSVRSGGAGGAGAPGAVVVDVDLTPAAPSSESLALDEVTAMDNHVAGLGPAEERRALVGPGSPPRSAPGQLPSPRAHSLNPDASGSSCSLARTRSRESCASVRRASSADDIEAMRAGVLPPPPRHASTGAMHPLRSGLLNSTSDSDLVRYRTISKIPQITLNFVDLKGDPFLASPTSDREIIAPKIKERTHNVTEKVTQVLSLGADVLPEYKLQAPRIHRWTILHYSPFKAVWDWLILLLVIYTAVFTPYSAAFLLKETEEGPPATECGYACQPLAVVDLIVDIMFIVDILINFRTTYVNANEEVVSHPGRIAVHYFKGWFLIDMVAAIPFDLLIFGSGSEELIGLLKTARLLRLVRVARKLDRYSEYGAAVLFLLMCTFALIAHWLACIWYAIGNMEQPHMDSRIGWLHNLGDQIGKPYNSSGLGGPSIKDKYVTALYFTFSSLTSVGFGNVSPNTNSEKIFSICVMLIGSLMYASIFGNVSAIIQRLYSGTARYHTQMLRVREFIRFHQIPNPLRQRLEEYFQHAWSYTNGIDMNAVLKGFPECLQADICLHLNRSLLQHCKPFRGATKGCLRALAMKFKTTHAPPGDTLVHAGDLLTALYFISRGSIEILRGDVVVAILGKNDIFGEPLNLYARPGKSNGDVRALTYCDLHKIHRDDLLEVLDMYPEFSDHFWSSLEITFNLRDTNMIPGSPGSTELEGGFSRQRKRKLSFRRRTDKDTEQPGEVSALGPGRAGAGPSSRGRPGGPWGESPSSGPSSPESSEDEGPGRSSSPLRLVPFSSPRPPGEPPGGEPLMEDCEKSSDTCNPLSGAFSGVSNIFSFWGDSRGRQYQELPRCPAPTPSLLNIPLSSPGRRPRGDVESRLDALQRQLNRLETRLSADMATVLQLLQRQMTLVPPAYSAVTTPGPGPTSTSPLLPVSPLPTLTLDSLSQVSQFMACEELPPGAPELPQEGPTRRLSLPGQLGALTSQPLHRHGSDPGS
Data set [1] has as its target T2, Adenosine receptor A3 (Homo sapiens) (UniProt P0DMS8).
T2 sequence (whole entry): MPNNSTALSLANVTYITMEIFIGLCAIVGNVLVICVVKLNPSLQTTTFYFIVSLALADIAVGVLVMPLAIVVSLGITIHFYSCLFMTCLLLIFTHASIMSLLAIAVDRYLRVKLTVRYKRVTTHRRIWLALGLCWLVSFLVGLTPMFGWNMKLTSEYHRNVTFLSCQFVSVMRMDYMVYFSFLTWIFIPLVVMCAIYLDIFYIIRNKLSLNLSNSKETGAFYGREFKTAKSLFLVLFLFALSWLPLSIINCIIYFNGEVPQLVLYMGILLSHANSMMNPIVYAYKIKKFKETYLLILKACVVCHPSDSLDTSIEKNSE
The data set can be described thus: Displacement of [3H]-HEMADO from human adenosine A3 receptor expressed in HEK293 cell membranes at 30 uM measured after 90 mins.

The target of data set [2] is T3, Adenosine receptor A1 (Homo sapiens) (UniProt P30542).
T3 sequence (whole entry): T1 sequence (P30542 whole entry)
Kind of data set: Antagonist activity at human adenosine A1 receptor expressed in HEK293 cell membranes assessed as decrease in CPA/forskolin-induced cAMP level at 30 uM pretreated for 15 mins followed by agonist addition for 15 mins and subsequent forskolin stimulation measured after 30 mins. Format: functional, cell-based. The method, boiled down:
(§1)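 Whole HEK-A1 cells were seeded overnight and then pretreated with 1 U/ml ADA for 90 min at 37 °C and 5% CO2. Compound was added for 15 min, then 1 nM CPA for 15 min, then forskolin for 30 min, at room temperature in incomplete DMEM with ADA and 20 μM rolipram. cAMP was read by HTRF (620/665 nm). Compounds ran at 12 concentrations in triplicate, with 10 or 30 μM as the top concentration.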

Data set [3] in a line: Metabolic stability in rat hepatocytes assessed as parent compound remaining at 1 uM measured at 60 mins post dose by LC-MS/MS analysis. Format: ADME, cell-based, Hepatocyte. The settings on record: read-out: Stability.
Data set [4] is described as follows: Apparent permeability across apical to basolateral side in human Caco2 cells at 5 uM after 90 mins. It is filed as ADME, cell-based. The settings on record: Caco-2. In general terms: Passage across Caco-2 layers is used to estimate intestinal permeability.
For another data set, the system named is HepG2. The data set can be described thus: Cytotoxicity against human HepG2 cells. It is filed as cell-based.
The nature of data set [5]: AUC (0 to t) in Wistar rat plasma at 10 mg/kg administered through oral gavage by LC/MS/MS analysis. It is filed as ADME, organism-based.
Data set [6] has as its system Rattus norvegicus. Kind of data set: Clearance in Wistar rat at 3 mg/kg, iv by LC/MS/MS analysis relative to hepatic blood flow. It is filed as ADME, organism-based. The following applies: in vivo.
Data set [7] has as its system Rattus norvegicus. Kind of data set: Neuroprotective activity in po dosed 6-OHDA-lesioned Wistar rat model of parkinson disease assessed as increase in L-DOPA induced contralateral rotations pretreated for 30 mins followed by benserazide addition and subsequent L-DOPA stimulation for 30 mins measured at 60 mins post dose. Format: functional, organism-based. In outline: (§2)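 Male Wistar rats (295–305 g) anesthetized with ketamine/xylazine and given desipramine 10 mg/kg i.p. 30 min before 6-OHDA lesioning. At two weeks, rats were screened with apomorphine 0.05 mg/kg i.p. and kept only if they made ≥100 rotations in 1 h. Compound (30 or 100 mg/kg p.o., in 1% Tween 80/0.5% MC) was given 30 min before benserazide. L-DOPA 4 mg/kg i.p. followed 30 min later. Contralateral rotations counted over 2 h; one-way ANOVA with Dunnett's test.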

Data set [8] has as its system Rattus norvegicus. Kind of data set: Neuroprotective activity in 6-OHDA-lesioned Wistar rat model of parkinson disease assessed as increase in L-DOPA induced contralateral rotations at 100 mg/kg, po pretreated for 30 mins followed by benserazide addition and subsequent L-DOPA stimulation for 30 mins measured up to 2 hrs. Format: functional, organism-based. In outline:
as §2

Another data set has as its target CYP2C9 (Homo sapiens, UniProt P11712). Kind of data set: Inhibition of CYP2C9 in human liver microsomes at 5 to 25 uM using diclofenac as substrate preincubated for 5 mins with substrate followed by NADPH addition measured after 10 mins by LC-MS/MS analysis. The settings on record: human liver microsomes, probe diclofenac. Format: ADME.
In another data set the target is CYP2C19 (Homo sapiens, UniProt P33261). The data set can be described thus: Inhibition of CYP2C19 in human liver microsomes at 5 to 25 uM using (S)mephenytoin as substrate preincubated for 5 mins with substrate followed by NADPH addition measured after 40 mins by LC-MS/MS analysis. Format: ADME. The following applies: human liver microsomes, probe (S)-mephenytoin. A general note: Liver microsomes are vesicles of endoplasmic reticulum, rich in cytochrome P450 enzymes.
CYP2C19, sequence (P33261 whole entry): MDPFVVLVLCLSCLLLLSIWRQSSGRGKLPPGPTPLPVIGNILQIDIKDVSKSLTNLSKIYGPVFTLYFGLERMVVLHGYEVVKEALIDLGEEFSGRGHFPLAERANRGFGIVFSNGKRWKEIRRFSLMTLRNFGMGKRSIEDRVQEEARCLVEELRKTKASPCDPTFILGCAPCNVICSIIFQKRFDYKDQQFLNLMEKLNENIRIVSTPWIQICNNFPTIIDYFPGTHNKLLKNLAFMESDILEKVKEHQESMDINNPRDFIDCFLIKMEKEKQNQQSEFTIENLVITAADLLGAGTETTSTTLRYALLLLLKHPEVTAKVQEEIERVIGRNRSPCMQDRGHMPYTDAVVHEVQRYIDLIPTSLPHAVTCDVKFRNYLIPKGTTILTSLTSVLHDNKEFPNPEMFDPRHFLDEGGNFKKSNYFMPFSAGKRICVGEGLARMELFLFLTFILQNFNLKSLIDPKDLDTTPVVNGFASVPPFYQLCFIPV

In another data set the target is CYP3A (Homo sapiens, UniProt P08684+P20815+P24462+Q9HB55). The data set can be described thus: Inhibition of CYP3A in human liver microsomes at 5 to 25 uM using testosterone as substrate preincubated for 5 mins with substrate followed by NADPH addition measured after 10 mins by LC-MS/MS analysis. The following applies: human liver microsomes, probe testosterone. Format: ADME.

In data set [9] the target is T3, Adenosine receptor A1 (Homo sapiens). The data set can be described thus: Antagonist activity at human adenosine A1 receptor expressed in HEK293 cell membranes assessed as decrease in CPA/forskolin-induced cAMP level at 10 uM pretreated for 15 mins followed by agonist addition for 15 mins and subsequent forskolin stimulation measured after 30 mins. Format: functional, cell-based. The method, boiled down: as §1

Data set [10] in a line: Metabolic stability in rat hepatocytes at 1 uM after 3 to 30 mins by LC-MS/MS analysis. It is filed as ADME, cell-based, Hepatocyte.
Data set [11] has as its target Voltage-gated inwardly rectifying potassium channel KCNH2 (Homo sapiens, UniProt Q12809). Kind of data set: Inhibition of [3H]-astemizole binding to human ERG at 10 uM after 2 hrs by liquid scintillation counting method relative to control. The settings on record: 2 h, 10 µM.

This note sets out measurements from ChEMBL document CHEMBL4002602, “Design, Synthesis of Novel, Potent, Selective, Orally Bioavailable Adenosine A2A Receptor Antagonists and Their Biological Evaluation” (J Med Chem, 2017).

Molecules are shown by their SMILES. Active and inactive are the calls of the source. The calls are words filed in the database; no cut-off is given here.

CYP2C9, sequence (P11712 whole entry): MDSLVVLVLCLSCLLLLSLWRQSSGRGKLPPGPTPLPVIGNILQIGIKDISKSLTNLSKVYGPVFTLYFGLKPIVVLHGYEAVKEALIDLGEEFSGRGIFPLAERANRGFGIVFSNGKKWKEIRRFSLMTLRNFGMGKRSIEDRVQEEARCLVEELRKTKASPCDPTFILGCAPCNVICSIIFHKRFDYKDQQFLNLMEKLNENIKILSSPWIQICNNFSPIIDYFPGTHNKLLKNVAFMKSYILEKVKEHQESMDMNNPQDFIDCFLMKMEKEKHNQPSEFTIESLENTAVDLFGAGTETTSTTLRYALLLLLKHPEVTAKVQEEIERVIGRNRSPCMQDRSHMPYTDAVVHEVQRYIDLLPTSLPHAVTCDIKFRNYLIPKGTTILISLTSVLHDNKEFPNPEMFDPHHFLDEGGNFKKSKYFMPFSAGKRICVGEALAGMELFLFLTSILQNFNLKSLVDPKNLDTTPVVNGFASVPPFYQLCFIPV
Voltage-gated inwardly rectifying potassium channel KCNH2, sequence (Q12809 whole entry): as the sequence (Q12809 whole entry) above

With `COc1ccc(N2CCOCC2)c2sc(NC(=O)C(C)(C)Oc3ccc(F)cc3)nc12`, the inhibitory constant (Ki) on Adenosine receptor A1 amounted to 2 µM. Also, the inhibition at 2 h, 3 µM at hERG (KCNH2) was < 5%.
As for `CCN(CC)C1CCC(C)(C(=O)Nc2nc3c(OC)ccc(N4CCOCC4)c3s2)CC1` (stereo not drawn), the outcome in data set [1] and in data set [2] was inactive. In addition, the remaining at 1 h, 1 µM in data set [3] is 89%. In data set [4], the apparent permeability from apical to basolateral (Papp A→B) at 1.5 h, 5 µM came to 3.7 ×10⁻⁶ cm/s. Moreover, in the data set with HepG2, the 50% inhibitory concentration (IC50) was > 100 µM. Besides, the AUC(0-t) in data set [5] was 4.7 µM·h. This compound also came in with a clearance in the data set with Rattus norvegicus [6] of 60 to 65%. In the data set on Rattus norvegicus [7], the Activity result is “Dose-dependent effect”. Also, in the data set with Rattus norvegicus [8], the result was Active. The IC50 at 10 min against CYP2C9 and on CYP3A was > 50 µM throughout. Further, the IC50 at 40 min against CYP2C19 is > 50 µM.
For the compound `COc1cnc(N2CCOCC2)c2sc(NC(=O)C(C)(C)Oc3ccc(F)cc3)nc12`, the result in data set [9] was inactive. Besides, the Stability result in data set [10] is on record as “Stable”.
As for `COc1ccc(N2CCOCC2)c2sc(NC(=O)C(C)(C)Oc3ccc(F)c(F)c3)nc12`, the outcome in data set [9] was inactive. For the same compound, the inhibition at 2 h, 3 µM on hERG (KCNH2) was < 5%.
With `COc1ccc(N2CCOCC2)c2sc(NC(=O)C3(C)CCC(C)(O)CC3)nc12` (stereo not drawn), in data set [11], the “inhibition (INH)” value is reported as “Not Active”. Also, the outcome in data set [1] and in [2] was inactive. Also, in data set [3], the remaining at 1 h, 1 µM turned out to be 88%. In addition, the Papp A→B at 1.5 h, 5 µM in data set [4] turned out to be 12.2 ×10⁻⁶ cm/s. Besides, the 50% inhibitory concentration (IC50) in the data set with HepG2 is > 100 µM. The compound further came in with a clearance with Rattus norvegicus [6] of 60 to 65%. Further, the half-inhibitory concentration (IC50) at 10 min against CYP2C9 and against CYP3A was > 25 µM each time. The half-inhibitory concentration (IC50) at 40 min against CYP2C19 is > 25 µM.

For orientation: Ki means a measure of affinity in units of concentration, obtained from inhibition or displacement. A word on the inhibition: it is the drop in the measured response relative to a control, in per cent. For orientation: Papp A→B means how fast a substance crosses the layer from the apical side. By IC50 is commonly meant the concentration needed to halve the response being measured. Read a low IC50 as greater potency in that assay. Broadly, the AUC(0-t) is the area under the concentration-time curve up to a stated or last time point. A lower AUC(0-t) goes with less exposure.
